Screening results from PubChem BioAssay.
Rows were chosen to be rich in hits. Some 2.2% of all compounds tested hit in one or more screens of this group.
Wee1 degr inh = Wee1 degradation inhibitors, primary screen, cell-based, HeLa, Wee1K328M-luciferase, luminescence. Wee1-like protein kinase (Homo sapiens), P30291. HeLa Luc-Wee1K328M stability; 100% = proteasome inhibitor MG132 effect. reporter increase, % at 5 µM. actives 1.2% (n = 220,000);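 active means activation above the mean of all tested compounds plus 3 SD, set per screening run, cut at about 8.8% in these data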;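 further: cells exposed to compound for 20 h before luminescence read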
p97 inhibitor = inhibitors of human p97 ATPase, primary screen, biochemical; recombinant p97 ATPase, Kinase-Glo ATP luminescence, 3 h; inhibition, % at 8 µM; actives 0.42% (n = 220,000); AID 1481, 2009; in the data active means inhibition above about 15%
PKD1 inh = inhibitors of human PKD1 kinase, biochemical, fluorescence polarization; actives 0.056% (n = 200,000); PKD1 kinase fluorescence polarization assay; Serine/threonine-protein kinase D1 (Homo sapiens), Q15139; inhibition, % (no concentration beside the values); in the data active means inhibition above about 50%
RBBP9 inh = human RBBP9 inhibitors, primary screen, biochemical, fluorescence polarization, FP-Rh probe, HTS. inhibition, % at 7.94 µM. Serine hydrolase RBBP9 (Homo sapiens), O75884. actives 0.2% (n = 220,000). recombinant RBBP9;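 active means inhibition above the campaign mean of all tested compounds plus 3 SD, cut at about 14% in these data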
Target sequence (O75884 whole entry, looked up): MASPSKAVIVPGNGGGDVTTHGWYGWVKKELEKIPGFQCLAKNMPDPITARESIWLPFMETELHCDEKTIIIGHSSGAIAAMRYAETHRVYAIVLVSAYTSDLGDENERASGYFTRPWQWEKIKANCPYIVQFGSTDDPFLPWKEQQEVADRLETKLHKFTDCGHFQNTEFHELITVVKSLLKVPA
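System: RBBP9 protein | Quantity: 2.5 µM RBBP9 dispensing solution, before mixing | Reagent: FP-Rh probe, 375 nM dispensing solution | Timing: Enzyme-compound preincubation 30 min, then probe labeling 45 min, 25 °C | Measured by: Fluorescence polarization | Read-out: % inhibition | Replication: One well per compound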
Arbovirus anti = antivirals against arbovirus infection, primary screen, cell-based, full library, 10K replicate subset. arbovirus infection cell-based antiviral screen. inhibition, % at 10 µM. actives 0.37% (n = 200,000). AID 1251, 2008; in the data active means inhibition above about 30%
Redox H2O2 prof = compounds producing H2O2 with reducing agent – biochemical, NIH compound library profiling, artefact control for MLSCN library redox annotation, primary screen; DTT-dependent redox cycling H2O2, phenol red/HRP absorbance; 100% = 100 µM peroxide control, 0% = buffer; activation, % at 10 µM; actives 0.03% (n = 200,000); AID 878, 2007;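 active means activation of at least 50% relative to the plate's high and low controls in the primary single-dose screen; inactive means activation below 50%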;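 further: compound incubated with DTT at 0.8 mM final as the reducing agent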
PKD FP artifact = fluorescence polarization interference in PKD1 assay, artefact control for PKD1 inhibitor project, biochemical, 140K library. PKD1 FP assay interference counter-screen. AID 1315, 2008. inhibition, % at 10 µM. 85 tested, under 10 active. shares compounds with PKD1 inh; call rule not given here
Each line names hits and unclear results; the compound was inactive in the other large screens (follow-up assays come after a bar, where shown).

Nc1nnc(Cc2cccc(Br)c2)s1	none (no result: PKD1 inh, Arbovirus anti, Redox H2O2 prof)
Cc1cn(C2CC3OCC3O2)c(=O)[nH]c1=O (stereo unspecified)	none
O=C(/C=C/c1ccccc1)N1CCN(CCN2C(=O)c3cccc4cccc(c34)C2=O)CC1	Wee1 degr inh 9.8
CN(NC(=O)c1ccccc1F)c1ccc([N+](=O)[O-])cn1	none (no result: PKD1 inh, Arbovirus anti, Redox H2O2 prof)
COc1cc(Br)cc(-c2nc3c(c(=O)[nH]c(=O)n3Cc3ccccc3)n2C)c1O	Arbovirus anti 53
Cc1cccc(C)c1NC(=O)NN=C1CCCCC1	none (no result: PKD1 inh, Arbovirus anti, Redox H2O2 prof)
CC(O)c1nc2ccccc2n1CC(=O)N1CCN(c2ccccc2)CC1 (stereo unspecified)	none
CCCc1cc(=O)[nH]c(SCc2ccccc2)n1	none
O=C(OCc1nnc(-c2ccc(Cl)cc2)o1)C12CC3CC(CC(O)(C3)C1)C2	Wee1 degr inh 9.8
Cc1cc(-c2ccccc2C(=O)NC2CCCCC2)on1	none (no result: PKD1 inh, Arbovirus anti, Redox H2O2 prof)
COc1ccc(-c2cnnc(N/N=C/c3ccc(O)c(O)c3)n2)cc1	PKD1 inh 52.2 | PKD FP artifact inactive
Cc1nc2ccccc2c(=O)n1/N=C/c1c(O)ccc2ccccc12	none
Cn1ncc2c(=O)n(CC(=O)NC34CC5CC(CC(C5)C3)C4)cnc21	none
Cc1[nH]nc2c1-c1nc3ccccc3nc1C(C)(C)C2	PKD1 inh 57.8, Arbovirus anti 33.3 | PKD FP artifact inactive
O=C(O)c1ccccc1Nc1ccccc1C(=O)O	none
CC(=O)Oc1cc(OC(C)=O)c2c(C)cc(=O)oc2c1	PKD1 inh 53.7 | PKD FP artifact inactive
Cc1nn(C)c(C)c1N1C(=O)c2cccc3c(N)ccc(c23)C1=O	PKD1 inh 66.7 | PKD FP artifact inactive
CCC1=NNc2cccc3c(OC)ccc1c23	PKD1 inh 98.6 | PKD FP artifact inactive
COc1ccc(CNC(=O)COC(=O)/C=C/c2cccc(Br)c2)cc1	none
COc1ccc(/C=C/c2c([N+](=O)[O-])c(=O)n(C)c(=O)n2C)cc1OC	none
Cc1ccc(SCc2cn3ccccc3n2)cc1	Wee1 degr inh 9.3 (no result: PKD1 inh, Arbovirus anti, Redox H2O2 prof)
O=C(CCc1nnc(CCC2CCCCC2)o1)NCCc1cccnc1	none
Cc1cccc(N2CCN(C(=O)C3COc4ccccc4O3)CC2)c1C (stereo unspecified)	Arbovirus anti 36.4
COc1ccc(-c2csc(/C(C#N)=C\c3ccc(OC)c([N+](=O)[O-])c3)n2)cc1	none
O=C(O)C1CCN(c2ncccn2)CC1	PKD1 inh 90.0 | PKD FP artifact inactive
Cc1cc(NCCCN)nc(-c2ccccc2O)n1	PKD1 inh 113.7 | PKD FP artifact inactive
CN1CCN(c2ccccc2NC(=O)c2ccc(-c3cccc([N+](=O)[O-])c3)o2)CC1	PKD1 inh 51.8 | PKD FP artifact inactive
CC(OC(=O)c1ccc(NS(=O)(=O)c2cccs2)cc1)C(=O)N(C)C1CCCCC1 (stereo unspecified)	PKD1 inh 50.9 | PKD FP artifact inactive
Cc1occc1C(=O)NC(C)CCc1ccccc1 (stereo unspecified)	PKD1 inh 119.0 | PKD FP artifact inactive
COc1ccc(S(=O)(=O)N2CCC(n3cnc4cc(C(F)(F)F)ccc43)CC2)cc1	PKD1 inh 74.5 | PKD FP artifact inactive
Cn1c(=O)oc2cc(S(=O)(=O)N3CCN(Cc4ccc5c(c4)OCO5)CC3)ccc21	PKD1 inh 79.8 | PKD FP artifact inactive
CCOC(=O)c1cccc(NC(=O)CCS(=O)(=O)c2cccc3nsnc23)c1	PKD1 inh 68.9 | PKD FP artifact inactive
COc1cccc(CSc2nc3sc(C)c(C)c3c(=O)n2Cc2ccco2)c1	none
Cc1c(C(=O)NCc2cccnc2)sc2nc(-c3ccc(F)cc3)cn12	PKD1 inh 54.5 | PKD FP artifact inactive
COC(=O)C(=C/C=C/N1CCOCC1)C(=O)OC	none (no result: PKD1 inh, Arbovirus anti, Redox H2O2 prof)
CC(C)c1ccc(C(=O)NC2=NCCS2)cc1	none
C#CCNC(=O)C1=C[C@H](c2cn(C(C)=O)c3ccccc23)C[C@H](OCc2ccc(CO)cc2)O1	Arbovirus anti 31
CC(C)CNC(=S)NC(=O)c1ccc(F)cc1	Wee1 degr inh 9.1
O=C(O)c1cc(-c2ccccc2Cl)n[nH]1	none
Cc1cc2nc3c(=O)n(C4CCCCC4)c(=O)[nH]c3nc2cc1N	PKD1 inh 56.5 | PKD FP artifact inactive
Cc1ccnc(Sc2ccc([N+](=O)[O-])cc2[N+](=O)[O-])n1	p97 inhibitor 16
O=C1CCCc2c1cc(C(=O)NCc1ccco1)c(=O)n2-c1ccccc1	PKD1 inh 51.6 | PKD FP artifact inactive
Cc1cc(Nc2cccc(F)c2)nc(NCc2ccccc2)n1	PKD1 inh 55.5 | PKD FP artifact inactive
COc1cc(/C=C/C(=O)Nc2cc(C(F)(F)F)ccc2Cl)cc(OC)c1OC	none
Cc1cc(C)cc(-n2ccnc2SCC(=O)O)c1	none
Cc1ccc(NC(=O)CNc2ccc(Cl)cc2F)cc1	PKD1 inh 86.1 | PKD FP artifact inactive
COc1cccc(-c2nnc(-c3ccc(C)o3)o2)c1	none
O=C(NC1CCN(C(=O)C2CCCCC2)CC1)c1ccccc1	none (no result: PKD1 inh, Arbovirus anti, Redox H2O2 prof)
CCOC(=O)c1c(-c2ccc(C)cc2)csc1NC(=O)C1CC=CCC1C(=O)O (stereo unspecified)	Arbovirus anti 35.4
O=C1c2ccccc2C(=O)N1/N=C/c1ccc(O)c(O)c1	none
Cc1csc(NC(=O)CN2C(=O)C3CC=CCC3C2=O)n1 (stereo unspecified)	Arbovirus anti 31
CC(C)CCN1CN(S(=O)(=O)c2cccs2)c2nc3ccccc3nc21	PKD1 inh 95.3 | PKD FP artifact inactive
CS(=O)(=O)N1CCN(c2ccc(NC(=O)c3ccc(Br)o3)cc2)CC1	PKD1 inh 90.8 | PKD FP artifact inactive
O=C(c1cccs1)N(C(=O)c1cccs1)c1ccc(Br)cn1	none
CSc1nnc(-c2cccc(NC(=O)c3ccccc3)c2)n1C	Wee1 degr inh 9.4 (no result: PKD1 inh, Arbovirus anti, Redox H2O2 prof)
CCCCc1cn([C@@H](CCCCNC(=O)OC(C)(C)C)C(=O)N2CCN(C(=O)OC(C)(C)C)CC2)nn1	none
Cc1ccc(C)n1NC(=O)c1ccccc1Cl	none
CCOC(=O)N1CCC(N2CCN(S(=O)(=O)CC)CC2)CC1	PKD1 inh 92.8 | PKD FP artifact inactive
